From PubChem BioAssay
Most compounds without a hit are left out; they make up all but 1.2% or so of the library.
Runt-SMMHC FRET: blocks binding of human RUNX1 Runt domain to CBFb-SMMHC | actives 0.74% (n = 220,000) | Cerulean-Runt/Venus-CBFb-SMMHC FRET ratio 530/480, 1 h | Q01196+Q13951 | inhibition, % at 20 µM;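 active = mean inhibition across duplicate retests at 20 µM reaching about 50%, limit read from the data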;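 also: 0% = DMSO wells and 100% = wells with excess untagged CBFb-SMMHC; inhibitors lower the FRET ratio by blocking Runt binding to CBFb-SMMHC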
Target sequence (Q01196 whole entry, looked up, the tested form may be a part): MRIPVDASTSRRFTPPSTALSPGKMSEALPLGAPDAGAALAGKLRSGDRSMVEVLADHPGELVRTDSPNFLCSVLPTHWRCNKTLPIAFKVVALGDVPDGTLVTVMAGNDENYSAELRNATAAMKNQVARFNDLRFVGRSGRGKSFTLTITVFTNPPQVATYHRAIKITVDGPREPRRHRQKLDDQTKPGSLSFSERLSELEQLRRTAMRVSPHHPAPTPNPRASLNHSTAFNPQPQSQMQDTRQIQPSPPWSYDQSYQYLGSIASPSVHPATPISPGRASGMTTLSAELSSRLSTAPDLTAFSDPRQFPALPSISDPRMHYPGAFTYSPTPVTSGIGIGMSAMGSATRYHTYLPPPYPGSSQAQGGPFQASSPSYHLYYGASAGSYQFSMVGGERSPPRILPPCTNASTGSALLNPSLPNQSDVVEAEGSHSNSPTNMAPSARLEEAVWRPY
Target sequence (Q13951 whole entry, looked up, the tested form may be a part): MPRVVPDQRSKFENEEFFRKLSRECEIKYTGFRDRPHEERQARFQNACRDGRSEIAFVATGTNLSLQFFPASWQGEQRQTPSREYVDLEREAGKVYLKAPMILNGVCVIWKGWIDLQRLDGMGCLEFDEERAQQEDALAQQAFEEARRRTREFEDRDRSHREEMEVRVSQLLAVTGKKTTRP
RanGTP-Imp inh: disruptors of Ran-importin-beta complex formation – biochemical, FRET, CFP-Ran, YFP-importin-beta, homogeneous, primary screen; cell-free CFP-Ran/YFP-importin-beta FRET ratio; inhibition, % (test concentration not listed); actives 1.1% (n = 300,000);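 active = more than half of the replicate wells show a fall in the fluorescence ratio signal beyond about 16%, limit read from the data, passing the limit was not always enough; inconclusive = exactly half of the replicate wells pass the set limit; inactive = fewer than half of replicates pass the limit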;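 also: 0% = DMSO wells and 100% = Ran loaded with GDP instead of GTP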
CaV13 ICDI inh: Disruptors of the CACNA1D IQ motif to Ca2+-dependent inactivation inhibitor domain association, primary screening, Förster resonance energy transfer in intact living …; HEK cells, CFP/YFP FRET ICDI-IQ, plate reader, 10 min; percent FRET-ratio fall versus neutral wells; actives 0.098% (n = 340,000); inhibition, % at 12.3 µM;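 active = mean replicate inhibition of at least 30% and at least 1% of replicates passing that level; inconclusive = only one of the two criteria is met; inactive = neither criterion is met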;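 also: 0% = median of the neutral control wells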
Runt-CBFb FRET: blocks binding of human RUNX1 Runt domain to CBFb | Q01196+Q13951 | Cerulean-Runt/Venus-CBFb FRET ratio 530/480, 1 h | inhibition, % at 20 µM | actives 0.46% (n = 220,000) | AID 1496;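 active = inhibition over about 50% at 20 µM in the single-dose screen, limit read from the data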;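 also: 0% = DMSO wells and 100% = excess unlabeled CBFb competitor control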
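Measured by: fluorescence energy transfer, 422 nm excitation, 530/480 nm emission; Assay system: Cerulean-Runt domain; Medium: Tris pH 7.5 buffer with BSA; Measure: loss of energy transfer signal; Controls: 5 µM unlabeled CBFb as full-inhibition high control; Incubation: protein complex preformed 1 h, compound exposure 1 h, room temperature, dark.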
* marks the source's active call; other numbers are inactive results; ? = inconclusive; / = no result shown; + = active, no number.

SMILES	Runt-SMMHC FRET	RanGTP-Imp inh	CaV13 ICDI inh	Runt-CBFb FRET
CN1CC=C2C(C#N)=C(N)C(C#N)(C#N)C(Cc3ccccc3)C2C1 (centres undefined)	78*	100*	2	110*
CCOC(=O)c1cnn(CCOC(=O)c2cccs2)c1NC(=O)c1cccs1	1	/	-5	0
CCCCn1nc(NC(=O)CCC)c2cc3cc(OC)ccc3nc21	/	71*	-1	/
Cc1ccc(NC(=O)CN2CCN(C(=O)C3CCCO3)CC2)c(C)c1 (centres undefined)	/	-3	-6	/
Nc1c(S(=O)(=O)c2cccc(Cl)c2)c2nc3ccccc3nc2n1CCN1CCOCC1	-3	12	-3	1
Cc1cc(=O)oc2c3c(ccc12)OC/C3=N/N	-2	0	-12	3
CCOC(=O)N1CC=C2C(C#N)=C(N)C(C#N)(C#N)[C@H](c3cccs3)C2C1 (some centres undefined)	-11	-2	/	-4
CC(C)c1ccc(OCC(=O)N(Cc2ccco2)C2CCS(=O)(=O)C2)cc1 (centres undefined)	/	-2	-6	/
CC1(C)Cc2cccc(OCC(=O)N3CCN(c4ccc(F)cc4)CC3)c2O1	/	2	-2	/
c1ccc(CCNc2ccnc3cc4ccccc4cc23)cc1	93*	152*	15	36
CC(=O)N1CCc2c(sc(NC(=O)Cc3ccc(F)cc3)c2C#N)C1	/	2	-4	/
CC1C2(C)OCC(C#N)(C(=N)O2)C1(C#N)C#N (centres undefined)	51*	7	/	21
COC(=O)C(C)N1C(=O)S/C(=C\c2ccc(-c3ccc(C(=O)O)cc3C)o2)C1=O (centres undefined)	/	17*	-5	/
COc1ccc(-c2cc3ccc(O)cc3oc2=O)cc1OC	/	106*	-1	/
CC(C)Oc1ccc(C(=O)NC2(C(F)(F)F)NC(=O)N(CCCc3ccccc3)C2=O)cc1 (centres undefined)	0	1	-5	-1
O=C(O)c1ccc(Cl)c(S(=O)(=O)Nc2ccc3[nH]c(=O)[nH]c3c2)c1	-13	22*	2	4
C=CCn1c(=N)c(C(=O)NCCCOC)cc2c(=O)n3cc(C)ccc3nc21	79*	2	25	10
COc1ccc(C2CC(c3ccccc3)=NN2c2ccc(C(N)=O)cc2)cc1 (centres undefined)	/	11	83*	/
O=c1c2ccccc2nnn1CCc1ccccc1	/	/	-6	/
CC1CN(S(=O)(=O)c2ccc(C(=O)Nc3sc4c(c3C(N)=O)CCN(C)C4)cc2)CC(C)O1 (centres undefined)	5	/	/	0
CN1c2ccc(Cl)cc2C(=O)NC1C1CC=CCC1 (centres undefined)	95*	30*	44*	42
COc1ccnc2c1c(=O)n(Cc1ccc(Cl)cc1Cl)c(=O)n2C	/	0	-7	/
Cc1nc([N+](=O)[O-])c(Br)n1Cc1ccccc1	-5	5	-4	2
CCOC(=O)c1cc2c(=O)n3cccc(C)c3nc2n(Cc2ccco2)c1=NC(=O)c1ccccc1	/	106*	-11	93*
CCOC(=O)c1cc2c(=O)n3cccc(C)c3nc2n(CC(C)C)c1=NC(=O)c1ccco1	88*	164*	44*	10
SMILES	Runt-SMMHC FRET	RanGTP-Imp inh	CaV13 ICDI inh	Runt-CBFb FRET
COc1ccc([C@@H]2CC(=O)[C@@H]3CN(S(=O)(=O)c4ccc(Cl)cc4)[C@H](c4ccc(C)cc4)C[C@@H]3N2S(=O)(=O)c2ccccc2)cc1	/	/	-4	/
CCOC(=O)c1cc2c(=O)n3cccc(C)c3nc2n(Cc2ccccc2Cl)c1=N	65*	/	/	126*
CCc1nc(NCc2ccccc2)c(C#N)c2c1CCCC2	-2	6	8	-3
CCOCCCn1c(=NC(=O)c2ccc(OC)c(OC)c2)c(C#N)cc2c(=O)n3cccc(C)c3nc21	143*	86*	/	106*
Cc1cnc(C(=O)OCc2csc(CC(=O)Nc3ccccc3C)n2)cn1	/	3	-5	/
Cn1c(NNC(=O)c2cccc3ccccc23)cc(=O)n(C)c1=O	93*	24*	-3	49
O=C(NCCc1ccccc1)c1ccc2nc(-c3ccco3)c(-c3ccco3)nc2c1	-45	39*	/	2
O=C(NCC1CCCO1)C1CCCN1C(=O)Nc1ccccc1[N+](=O)[O-] (centres undefined)	/	0	-3	/
COc1ccc2nc(N3CCC(C)CC3)c(C#N)cc2c1	70*	45*	-11	71*
Cc1cc(C)n(CCC(=O)N/N=C/c2c(O)ccc3ccccc23)n1	45	36*	-3	29
CCN(CC)Cc1nc2c(c(=O)[nH]1)C1(CCCCC1)Cc1ccccc1-2	33	30*	-9	-2
Cc1cc(=O)n2c3ccccc3n(CC(O)CN3CCCCC3)c2c1C#N (centres undefined)	-1	4	-9	-1
CCc1nc2ccc(C(=O)NCCOc3ccc(OC)cc3)cn2c1N(CC)CCN(C)C	/	/	-5	/
NC(=O)c1ccccc1N/C=C/C(=O)c1ccc(Cl)cc1Cl	16	44*	/	5
Cc1cc(N=Cc2c(O)n(-c3ccc(C)c(C)c3)c(=O)c3ccccc23)no1	17	/	-17	8
Cc1ccccc1NC(=O)NC1(C(=O)NCC2CCCO2)CCCCC1 (centres undefined)	/	2	-4	/
CCCn1nc(NC(=O)c2cccs2)c2cc3cc(OC)ccc3nc21	63*	106*	/	63*
COc1ccccc1C(=O)COC(=O)CNS(=O)(=O)c1ccc(C)c(C)c1	/	?	-5	/
CCOC(=O)C1CCN(CC(=O)N(CC(C)C)c2c(N)n(CC(C)C)c(=O)[nH]c2=O)CC1	2	0	-5	4
CCOc1cc(C2C3=C(CCCC3=O)Nc3ccc4ncccc4c32)ccc1O (centres undefined)	-3	22*	-5	0
CC(C)CC(=O)c1c[nH]c(C(=O)NCc2cccs2)c1	-6	1	-4	-1
O=C(Nc1ccc2nc(-c3cccs3)c(-c3cccs3)nc2c1)NC1CC1	-73	121*	-1	-13
O=C1/C(=C/c2cccs2)SC(=S)N1CCCC(=O)N(CCO)c1ccccc1	/	0	-3	/
CN1CCc2nc(NC(=O)c3cccc(OC(F)F)c3)sc2C1	69*	19*	-7	23
C=CCNC(=O)/C(C#N)=C/c1c(N2CCN(c3ccccc3)CC2)nc2c(C)cccn2c1=O	/	28*	-14	/
CCN1CCc2c(sc(NC(=O)c3ccc4ccccc4c3)c2C(N)=O)C1	/	/	-8	/
